Assay results from publication PMC10962891 (Hepatology Communications, 2024).
Entries after “also recorded” stand apart in the source; their conditions may differ.

Assays:
[1] = target: T1, human FXRα4 (Homo sapiens, UniProt Q96RI1); test: FXR luciferase reporter assay in 293T cells transfected with FXRα4; format: cell-based; settings: 10 µM, cells overexpressing FXRα4, independent of bile salt importer
T1 sequence (Q96RI1 1-482 isoform Q96RI1-4): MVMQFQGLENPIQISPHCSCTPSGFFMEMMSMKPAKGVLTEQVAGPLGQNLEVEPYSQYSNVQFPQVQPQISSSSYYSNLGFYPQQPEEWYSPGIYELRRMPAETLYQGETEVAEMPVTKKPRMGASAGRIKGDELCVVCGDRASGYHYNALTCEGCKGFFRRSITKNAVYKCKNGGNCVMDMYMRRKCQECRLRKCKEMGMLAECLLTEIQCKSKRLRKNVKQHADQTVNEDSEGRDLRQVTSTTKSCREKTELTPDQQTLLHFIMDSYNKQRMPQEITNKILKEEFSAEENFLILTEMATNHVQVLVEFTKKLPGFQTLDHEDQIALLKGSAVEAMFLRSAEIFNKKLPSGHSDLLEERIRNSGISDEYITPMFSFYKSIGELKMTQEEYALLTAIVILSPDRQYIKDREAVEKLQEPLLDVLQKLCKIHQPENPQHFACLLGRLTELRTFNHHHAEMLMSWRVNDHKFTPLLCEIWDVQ
T1 sequence (P19793 1-462 partner): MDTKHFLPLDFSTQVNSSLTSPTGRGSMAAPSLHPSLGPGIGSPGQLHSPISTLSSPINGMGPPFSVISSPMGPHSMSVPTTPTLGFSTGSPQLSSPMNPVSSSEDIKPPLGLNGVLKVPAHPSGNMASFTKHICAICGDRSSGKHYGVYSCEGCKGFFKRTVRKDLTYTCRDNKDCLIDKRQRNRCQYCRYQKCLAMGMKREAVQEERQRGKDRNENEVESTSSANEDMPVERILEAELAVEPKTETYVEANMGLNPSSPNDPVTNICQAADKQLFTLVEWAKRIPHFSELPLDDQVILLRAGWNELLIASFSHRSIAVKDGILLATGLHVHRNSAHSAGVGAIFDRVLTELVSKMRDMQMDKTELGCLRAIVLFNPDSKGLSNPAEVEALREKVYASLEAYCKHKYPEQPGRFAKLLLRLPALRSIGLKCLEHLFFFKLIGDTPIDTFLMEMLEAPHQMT
Summary of the method: (§1)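 293T cells (70–80% confluent) were co-transfected by lipofection with FXRα2 or FXRα4 (10 ng), RXRα (2 ng), an Shp-element firefly reporter (5 ng), Renilla pRL-TK (2 ng), ASBT or NTCP (0 or 1 ng) and GFP filler to 100 ng. After 24 h, cells received 0.1% DMSO, a 10 µM positive control, or test compounds in serum-free medium for 24 h. Firefly:Renilla ratios were set relative to DMSO; quadruplicates, 3 independent runs.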

[2] = target: T2, human FXRα2 (Homo sapiens, UniProt Q96RI1); test: FXR luciferase reporter assay in 293T cells transfected with FXRα2; format: cell-based; settings: for EC50: read-out: EC50 for FXR (cell-based reporter assay, composite EC50), second column entry, 293T cells expressing FXRα2, RXRα, ASBT, repeated thrice for L-TyrCDCA only
T2 sequence (Q96RI1 1-472 isoform Q96RI1-2): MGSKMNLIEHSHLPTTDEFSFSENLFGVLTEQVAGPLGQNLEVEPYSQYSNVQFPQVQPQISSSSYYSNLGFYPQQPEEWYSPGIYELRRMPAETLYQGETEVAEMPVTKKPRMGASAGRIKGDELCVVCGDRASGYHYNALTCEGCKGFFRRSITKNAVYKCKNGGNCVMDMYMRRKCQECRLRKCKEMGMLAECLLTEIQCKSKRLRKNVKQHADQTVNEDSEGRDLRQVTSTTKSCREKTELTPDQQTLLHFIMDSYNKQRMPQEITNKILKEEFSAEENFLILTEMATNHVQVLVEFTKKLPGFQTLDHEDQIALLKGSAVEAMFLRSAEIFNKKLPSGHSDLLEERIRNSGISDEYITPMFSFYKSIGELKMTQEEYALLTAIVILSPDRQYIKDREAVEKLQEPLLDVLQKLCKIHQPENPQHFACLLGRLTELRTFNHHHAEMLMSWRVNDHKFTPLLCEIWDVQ
T2 sequence (P19793 1-462 partner): T1 sequence (P19793 1-462 partner)
Summary of the method: as §1

[3] = target: T3, human TGR5 (Homo sapiens, UniProt Q8TDU6); test: cell-based
T3 sequence (Q8TDU6 1-330): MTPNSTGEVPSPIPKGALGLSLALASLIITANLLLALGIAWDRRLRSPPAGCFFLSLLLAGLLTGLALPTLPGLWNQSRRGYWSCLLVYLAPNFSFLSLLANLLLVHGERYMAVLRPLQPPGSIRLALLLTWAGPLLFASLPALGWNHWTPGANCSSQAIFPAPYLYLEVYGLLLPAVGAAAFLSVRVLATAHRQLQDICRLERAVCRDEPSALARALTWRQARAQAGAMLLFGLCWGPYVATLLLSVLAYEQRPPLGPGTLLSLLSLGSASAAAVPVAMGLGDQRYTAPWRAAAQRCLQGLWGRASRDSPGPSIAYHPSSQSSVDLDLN

[4] = system: C. difficile; settings: cited from earlier work
[5] = system: C. difficile; settings: cited from earlier work; remark: listed apart in the source
[6] = system: RAW264.7 cells; test: LPS-induced cytokine release; format: cell-based, murine; settings: then 3 ng/mL LPS 23 h; for effect on LPS-enhanced medium levels of TNFα and IL-6: 100 µM pretreatment 1 h
Summary of the method: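 RAW264.7 cells at 70–80% confluency were pretreated 1 h in serum-free medium with 0.1% DMSO, a 50 µM positive control, or test compounds. LPS (E. coli O128:B12, 3 ng/mL) was then added for 23 h. Cleared supernatants (300 g, 10 min) were assayed for IL-6 and TNFα by ELISA, normalized to cellular protein. Quadruplicates; three repeats.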

[7] = system: microbial composition; settings: initial tests; cited from earlier work
[8] = mice, considerable dose; cited from earlier work
[9] = target: T3, human TGR5; format: cell-based; settings: 10 µM positive control, 293T cells -/+ TGR5 overexpression

CC[C@H]1[C@@H](O)[C@@H]2[C@H](CC[C@]3(C)[C@@H]([C@H](C)CCC(=O)O)CC[C@@H]23)[C@@]2(C)CC[C@@H](O)C[C@@H]12 [OCA, obeticholic acid, reference compound]
FXR reporter activation [1]: strongly activated
FXR reporter activation in mock-transfected cells (-OSTαβ) ([2]; 10 µM, FXRα2/RXRα, no transporter): able to activate FXR
FXR reporter activation ([2]; 10 µM, cells overexpressing FXRα2, independent of bile salt importer): strongly activated

C[C@H](CCC(=O)NCCS(=O)(=O)O)[C@H]1CC[C@H]2[C@@H]3[C@H](O)C[C@@H]4C[C@H](O)CC[C@]4(C)[C@H]3C[C@H](O)[C@]12C [TCA, Taurocholic acid]
EC50 [3]: 277 ± 16.6 µM

C[C@H](CCC(=O)N[C@@H](Cc1ccc(O)cc1)C(=O)O)[C@H]1CC[C@H]2[C@@H]3[C@H](O)C[C@@H]4C[C@H](O)CC[C@]4(C)[C@H]3C[C@H](O)[C@]12C [L-TyrCA, L-Tyrosocholic acid]
EC50 [2]: 46.3 µM
affinity for FXRα2 relative to D/L-TyrCDCA (fold lower) ([2]; reporter cells expressing uptake transporter): 6 fold

C[C@H](CCC(=O)N[C@@H](Cc1ccc(O)cc1)C(=O)O)[C@H]1CC[C@H]2[C@@H]3[C@H](O)C[C@@H]4C[C@H](O)CC[C@]4(C)[C@H]3CC[C@]12C [L-TyrCDCA, L-Tyrosochenodeoxycholic acid]
EC50 [2]: 7.8 µM

C[C@H](CCC(=O)N[C@@H](Cc1ccccc1)C(=O)O)[C@H]1CC[C@H]2[C@@H]3[C@@H](O)[C@@H](O)[C@@H]4C[C@H](O)CC[C@]4(C)[C@H]3CC[C@]12C [Pheβ muricholic acid]
spore germination of C. difficile [4]: inhibit

C[C@H](CCC(=O)N[C@@H](Cc1ccccc1)C(=O)O)[C@H]1CC[C@H]2[C@@H]3[C@H](O)C[C@@H]4C[C@H](O)CC[C@]4(C)[C@H]3C[C@H](O)[C@]12C [PheCA, phenylalanocholic acid]
growth of C. difficile [5]: not inhibited
effect on LPS-enhanced medium levels of TNFα and IL-6 [6]: counteracted
effect on microbial composition in vitro [7]: did not affect
spore germination of C. difficile [4]: inhibit

C[C@H](CCC(=O)N[C@@H](Cc1ccc(O)cc1)C(=O)O)[C@H]1CC[C@H]2[C@@H]3[C@H](O)C[C@@H]4C[C@H](O)CC[C@]4(C)[C@H]3C[C@H](O)[C@]12C [TyrCA, tyrosocholic acid]
growth of C. difficile [5]: not inhibited
effect on microbial composition in vitro [7]: did not affect
spore germination of C. difficile [4]: inhibit
detection in portal blood or bile after repeated oral gavage [8]: failure to detect; also recorded: did not lead to detection

C[C@H](CCC(=O)N[C@H](Cc1ccc(O)cc1)C(=O)O)[C@H]1CC[C@H]2[C@@H]3[C@H](O)C[C@@H]4C[C@H](O)CC[C@]4(C)[C@H]3C[C@H](O)[C@]12C [D-TyrCA, D-Tyrosocholic acid]
EC50 [2]: 9.9 µM

C[C@H](CCC(=O)N[C@H](Cc1ccc(O)cc1)C(=O)O)[C@H]1CC[C@H]2[C@@H]3[C@H](O)C[C@@H]4C[C@H](O)CC[C@]4(C)[C@H]3CC[C@]12C [D-TyrCDCA, D-Tyrosochenodeoxycholic acid]
EC50 [2]: 6.8 µM

CC(CCC(=O)NCC(=O)O)C1CCC2C3C(O)CC4CC(O)CCC4(C)C3CCC12C (centres unmarked) [GCDCA, glycochenodeoxycholic acid]
EC50 [3]: 29.4 ± 0.9 µM

C[C@H](CCC(=O)NCC(=O)O)[C@H]1CC[C@H]2[C@@H]3[C@H](O)C[C@@H]4C[C@H](O)CC[C@]4(C)[C@H]3C[C@H](O)[C@]12C [GCA, glycocholic acid]
EC50 [3]: 342 ± 26.7 µM

C[C@H](CCC(=O)N[C@@H](Cc1ccccc1)C(=O)O)[C@H]1CC[C@H]2[C@@H]3[C@H](O)C[C@@H]4C[C@H](O)CC[C@]4(C)[C@H]3CC[C@]12C [PheCDCA, phenylalanochenodeoxycholic acid]
effect on LPS-enhanced medium levels of TNFα and IL-6 [6]: counteracted

C=C[C@@]1(C)CC(=O)[C@]2(O)[C@@]3(C)[C@@H](O)CCC(C)(C)[C@@H]3[C@H](O)[C@H](OC(C)=O)[C@@]2(C)O1 [forskolin, Forskolin A]
activation of cAMP-driven reporter [9]: activated the reporter independent of TGR5 overexpression

CC(C)C[C@H](NC(=O)CC[C@@H](C)[C@H]1CC[C@H]2[C@@H]3[C@H](O)C[C@@H]4C[C@H](O)CC[C@]4(C)[C@H]3C[C@H](O)[C@]12C)C(=O)O [LeuCA, leucocholic acid]
effect on microbial composition in vitro [7]: did not affect
detection in portal blood or bile after repeated oral gavage [8]: failure to detect; also recorded: did not lead to detection

C[C@H](CCC(=O)NCCS(=O)(=O)O)[C@H]1CC[C@H]2[C@@H]3CC[C@@H]4C[C@H](O)CC[C@]4(C)[C@H]3CC[C@]12C [TLCA, taurolithocholic acid, reference compound]
change of LPS-induced IL-6 level ([6]; 50 µM pretreatment 1 h): -4.6 fold
change of LPS-induced TNFα level ([6]; 50 µM pretreatment 1 h): -3.6 fold
